In this data set the test system is MS2 coat protein. In words: apparent Kd, MS2 coat protein; higher = weaker binding; RNA-MaP array; theophylline 2 mM where present. Put shortly: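 Designs were transcribed by stalled E. coli RNA polymerase on Illumina sequencing-chip clusters. They were titrated with SNAP-549-labelled MS2 coat protein from 0.7 or 1.5 nM, doubling to 3 µM, without and then with constant ligand. Buffer: 100 mM Tris-HCl pH 7.5, 80 mM KCl, 4 mM MgCl2, BSA, DTT, yeast tRNA, Tween-20. Green signal was normalised to red-channel RNA signal and control-cluster median Fmax. Apparent Kd is the median of filtered per-cluster binding-curve fits.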

[1] abbreviates: designed as: ON switch for theophylline, no ligand.
Setting [2] is: ligand present: theophylline, designed as: ON switch for theophylline.
Setting [3] is: designed as: OFF switch for theophylline, no ligand.
Setting [4] is: ligand present: theophylline, designed as: OFF switch for theophylline.

“AGAUAACAUGGUUUAAUAAGAUAAACUGAUACCAGUGUAUAUAAUCACCCUUGGCAGCAGCAACAUGAGGAUCACCCAUGUAAUA”: the apparent Kd (commonly a dissociation constant that holds for the conditions of the assay) by setting is: under setting [1], 17 nM; under setting [2], 21.6 nM.

Take “UCUUGAGUUUCGGAUACCAGUGUUGUCGAUACAUGAGGAUCACCCAUGUUAGAGGAUGUACACCCUUGGCAGCCGGCUGUGGCGG”: the “apparent Kd” value was 20.7 nM under setting [1] and 13 nM under setting [2].

In the case of “AAACAUUGCUCAGAUACCAGACAUGAGGAUCACCCAUGUACCAAGGUAAAGAAAUAACGUGUCCCUUGGCAGCUGAGCAAUGAAA”, the “apparent Kd” value runs as follows: under setting [3], 10.2 nM; under setting [4], 109 nM.

As to “UGUUUGGUGCGCGAGUGUUGGAUAAUUGAUACCAGUGUAGAAGAGCGCCCUUGGCAGCGAAUCCUAACAUGAGGAUCACCCAUGU”, the “apparent Kd” value under setting [1] amounted to 40 nM and the “apparent Kd” value under setting [2] was found to be 57.3 nM.

As to “AACUGGGUUCGUGAUACCAGCUCACACAUGAGGAUCACCCAUGUAGUGGGUAAAAUGUGGAGCCCUUGGCAGCACUGUGACCACG”, the “apparent Kd” value reads like this: under setting [3], 13.2 nM; under setting [4], 60.7 nM.

As to “ACAUGAAGAACAGCGGUGGGCGCGCUCGAUACCAGUAUUUUAAACUACCCUUGGCAGCGACAUGAGGAUCACCCAUGUGAGAUGA”, the “apparent Kd” value was determined as 18.2 nM under setting [3] and 35.7 nM under setting [4].

As for “UGUAACAUGAGGAUCACCCAUGUAAGUGAUACCAGAUAAGUAGUAGUCCCUUGGCAGCAUAUUGGGCGAGUGUAUAGUCUAUACG”, the “apparent Kd” value by setting is: under setting [1], 50.4 nM; under setting [2], 61.1 nM.

On to “GGGAAUGAACGUGAUACCAGAGAUCCGGUCUCCGUCACUCUACAUGAGGAUCACCCAUGUCUCCCUUGGCAGCACCGUCAUCGGG”, for which the “apparent Kd” value reads like this: under setting [3], 34.4 nM; under setting [4], 61 nM.

On to “UCUUUCUAUUGUGAUACCAGACGUACAUGAGGAUCACCCAUGUUUCAUUCUUGUUUUAAAGUCCCUUGGCAGCACUAUUUGUUCG”, for which the “apparent Kd” value reads like this: under setting [3], 16.3 nM; under setting [4], 13.2 nM.

Turning to “AAACGUUGCUCAGAUACCAGACAUGAGGAUCACCCAUGUACCAAGGUAACCGAAAGGCAUGUCCCUUGGCAGCUGAGCAACGAAA”, the “apparent Kd” value by setting is: under setting [3], 12.8 nM; under setting [4], 262 nM.

In the case of “AAGGUGAUCCCAGAUACCAGCCUAACAUGAGGAUCACCCAUGUUUGGGACGAAAGUCCCAGGCCCUUGGCAGCUGGGUUGCCAAG”, the “apparent Kd” value reads like this: under setting [1], 225 nM; under setting [2], 30.3 nM.

For “CAAAACCUUACAGAUACCAGCACAUGAGGAUCACCCAUGUAUUGGACACUUCGCUCAUCGUGCCCUUGGCAGCUGUGGGACGAGG”, the “apparent Kd” value was 78.7 nM under setting [3] and 175 nM under setting [4].

Regarding “UCGUGUGUUUCGGAUACCAGUGAAAUCGAUACAUGAGGAUCACCCAUGUGAGAGGAUGUACACCCUUGGCAGCUGGCUGUAGCGG”, the “apparent Kd” value stood at 47.9 nM under setting [1] and 39.7 nM under setting [2].

Take “ACACAUGAGGAUCACCCAUGUCCAAUAGAUACCAGUGAUACAGUGCACCCUUGGCAGCUGUUACUGAGUAAUGGUUCCCUCGGAA”: the “apparent Kd” value worked out at 36.6 nM under setting [1] and 46 nM under setting [2].

Turning to “ACGAACUGUAGUGAUACCAGACGUACAUGAGGAUCACCCAUGUUGUAAACAUGGUUAAUAGUCCCUUGGCAGCACAGUUAGUUCG”, the “apparent Kd” value amounted to 347 nM under setting [3] and 531 nM under setting [4].

“GAUGAACUAUAUGAUACCAGACAACAUGAGGAUCACCCAUGUGAAAGUCGUCCUCUGCCUGUCCCUUGGCAGCGUAUAGUUUAUC”: the “apparent Kd” value came out at 50.4 nM under setting [3] and 168 nM under setting [4].

“GGGAAAGAAUGUGAUACCAGAGAACCGGUCUCCAUCAAUAUACAUGAGGAUCACCCAUGUCUCCCUUGGCAGCACCAUCAUCAAA”: the “apparent Kd” value reads like this: under setting [3], 23.1 nM; under setting [4], 75.8 nM.

Regarding “AAACAUUGCUGCGAUACCAGACAUGAGGAUCACCCAUGUACCAAGGUAAGAAAAUAACAUGUCCCUUGGCAGCGCAGCAAUGAAA”, the “apparent Kd” value by setting is: under setting [3], 16.4 nM; under setting [4], 418 nM.

As to “UGUAACAUGAGGAUCACCCAUGUGCACGAUACCAGCUUAUUGGUAGGCCCUUGGCAGCGUAUUCGGAAGAUGUAUAAUAUAUAUC”, the “apparent Kd” value is, setting by setting: under setting [1], 13.4 nM; under setting [2], 13.3 nM.

The values are drawn from the EternaBench riboswitch data.
